The test system of data set [1] is West Nile virus. Description: Antiviral activity against West Nile virus infected in African green monkey Vero cells incubated for 4 days by crystal violet staining based plaque reduction assay. The following applies: 96 h. Format: functional, organism-based. The method in brief: (§1)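 Cell monolayers at 80–90% confluence were infected with WNV lineage 2 strain at MOI 0.1 for 1 h at 37°C with 5% CO2, then washed. DMSO vehicle or compound (final 100, 10, 1, 0.1, 0.01 μM) was added in duplicate under a 0.5% agarose overlay. Ribavirin served as reference. After methanol fixation and 0.1% crystal violet staining, PFU were expressed relative to DMSO control. IC50 was interpolated at 50% PFU; experiments were repeated at least twice.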
In general terms: In a plaque reduction assay, fewer plaques than in the control indicate reduced infectivity or spread.

The subject of data set [2] is West Nile virus. Kind of data set: Antiviral activity against West Nile virus infected in human HuH7 cells assessed as reduction in capsid protein levels at 1 uM added at 1 hr post infection by SDS-PAGE analysis. Format: functional, organism-based. The method in brief: (§2)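 Huh7 cells were infected with WNV at MOI 0.1, with compound at 1 µM added 1 h or 3 h after infection; a no-compound infected control was run alongside. Cell lysates were run on 10% SDS-PAGE and immunoblotted with anti-capsid polyclonal antibody, then peroxidase-conjugated anti-rabbit IgG.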

The subject of data set [3] is West Nile virus. Description: Antiviral activity against West Nile virus infected in human HuH7 cells at 1 to 10 uM added after 3 hrs post infection by crystal violet staining based plaque reduction assay. Format: functional, organism-based. The method in brief: (§3)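 Huh7 cells infected with WNV at MOI 0.1; compound at 1 µM and 10 µM added at various times relative to infection. Read-out by viral plaque reduction assay. Means with standard deviation.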

In data set [4] the test system is West Nile virus. Kind of data set: Antiviral activity against West Nile virus infected in human A549 cells incubated for 4 days by crystal violet staining based plaque reduction assay. Type of data set: functional, organism-based. The following applies: A549, 96 h. The method in brief: as §1
For data set [5], the system named is Huh-7. Kind of data set: Cytotoxicity against human HuH7 cells after 3 days by MTT assay. The following applies: Homo sapiens, Huh-7, 72 h. Type of data set: cell-based. The method in brief: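 Huh7 cells (2.5 × 10^4 per well) adhered overnight. Confluent monolayers washed, then treated with compound (final 100–0.01 μM) or DMSO control for 3 days at 37°C. Viability by MTT, absorbance 570 nm, expressed relative to DMSO-treated cells.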
A general note: Formazan colour is commonly taken as a measure of viable cells.

The subject of data set [6] is West Nile virus. Kind of data set: Antiviral activity against West Nile virus infected in human HuH7 cells incubated for 4 days by crystal violet staining based plaque reduction assay. Format: functional, organism-based. The following applies: Huh-7, 96 h. The method in brief: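 Huh7 cells (2.5 × 10^5 per well, overnight) infected with lineage 2 WNV at MOI 0.1 for 1 h at 37°C, washed, then compound added in 10-fold dilutions (final 100–0.01 μM) with DMSO as virus control. Agarose overlay, 4 days at 37°C, methanol fixation, crystal violet staining. PFU relative to DMSO; IC50 by exponential fit at 50% PFU. Duplicates, repeated at least twice.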

Data set [7] has as its system West Nile virus. Description: Antiviral activity against West Nile virus infected in human HuH7 cells assessed as reduction in complementary RNA at 1 uM added at 1 hr post viral infection by PCR analysis. Type of data set: functional, organism-based. The method in brief: (§4)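 Huh7 cells infected with WNV at MOI 0.1; compound at 1 µM added 1 h or 3 h after infection. Total RNA (200 ng) reverse-transcribed with strand-specific primers for genomic or complementary WNV RNA, then quantified by real-time PCR against plasmid standards. Detection limit 10 copies. Means with standard deviation.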

Data set [8] has as its system West Nile virus. Description: Antiviral activity against West Nile virus infected in human HuH7 cells assessed as reduction in genomic RNA at 1 uM added at 1 hr post viral infection by PCR analysis. Type of data set: functional, organism-based. The method in brief:
as §4

The target of data set [9] is ATP-dependent RNA helicase DDX3X (Homo sapiens, UniProt O00571). Kind of data set: Inhibition of full length His-tagged human DDX3X expressed in Escherichia coli assessed as reduction in DDX3X helicase activity using FAM-labeled double stranded RNA as substrate after 40 mins by FRET assay relative to control. The method in brief:
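Recombinant His-tagged full-length DDX3X expressed in E. coli, Ni-NTA purified. Unwinding of FAM-labelled dsRNA, with capture strand at 100 nM, in Tris-HCl pH 8, 70 mM KCl, 2 mM MgCl2, 2 mM DTT, 2 mM ATP. Started with DDX3X, 37°C, 40 min, fluorescence read every 30 s. Initial slope gives unwinding rate; IC50 by nonlinear regression of triplicates.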

The subject of data set [10] is West Nile virus. Kind of data set: Antiviral activity against West Nile virus infected in human HuH7 cells assessed as reduction in capsid protein levels at 1 uM added at 3 hrs post infection by SDS-PAGE analysis. Format: functional, organism-based. The method in brief:
as §2

Data set [11] deals with Vero. Kind of data set: Cytotoxicity against African green monkey Vero cells after 3 days by MTT assay. The following applies: Chlorocebus sabaeus, 72 h. Format: cell-based. The method in brief:
(§5)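 Confluent monolayers were washed with PBS and treated in DMEM with DMSO alone (control) or compound at final 100, 10, 1, 0.1, 0.01 μM. Cells were incubated 3 days at 37°C, then given MTT with absorbance read at 570 nm. Cytotoxicity was taken as the OD ratio of treated to DMSO wells, and CC50 was the concentration killing 50% of uninfected cells.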

Data set [12] concerns West Nile virus. Description: Antiviral activity against West Nile virus infected in human HuH7 cells at 1 to 10 uM added before 2 hrs post infection by crystal violet staining based plaque reduction assay. Format: functional, organism-based. The method in brief:
as §3

In data set [13] the target is T1, ATP-dependent RNA helicase DDX1 (Homo sapiens, UniProt Q92499).
T1 sequence (Q92499 whole entry): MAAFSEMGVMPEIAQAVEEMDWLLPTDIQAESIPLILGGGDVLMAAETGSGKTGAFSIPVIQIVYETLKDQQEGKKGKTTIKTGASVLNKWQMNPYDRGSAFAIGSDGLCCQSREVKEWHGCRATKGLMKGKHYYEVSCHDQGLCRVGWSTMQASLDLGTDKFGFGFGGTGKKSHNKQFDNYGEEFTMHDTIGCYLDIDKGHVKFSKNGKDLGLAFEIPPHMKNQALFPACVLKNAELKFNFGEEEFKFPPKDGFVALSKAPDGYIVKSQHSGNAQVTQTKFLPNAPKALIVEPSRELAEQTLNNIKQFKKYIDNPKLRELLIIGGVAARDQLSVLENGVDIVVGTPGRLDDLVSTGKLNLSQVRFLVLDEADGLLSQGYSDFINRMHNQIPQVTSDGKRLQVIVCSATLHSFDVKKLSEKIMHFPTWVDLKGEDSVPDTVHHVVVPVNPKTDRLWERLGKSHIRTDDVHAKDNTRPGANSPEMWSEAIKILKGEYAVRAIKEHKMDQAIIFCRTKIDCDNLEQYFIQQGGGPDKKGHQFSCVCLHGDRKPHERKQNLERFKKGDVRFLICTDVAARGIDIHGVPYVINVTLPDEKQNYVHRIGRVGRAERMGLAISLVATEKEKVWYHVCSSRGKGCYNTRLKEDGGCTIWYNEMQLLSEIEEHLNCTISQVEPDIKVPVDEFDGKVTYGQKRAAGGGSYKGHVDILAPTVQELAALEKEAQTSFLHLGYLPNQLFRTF
Description: Inhibition of human DDX1 helicase activity.

The nature of data set [14]: Metabolic stability in human liver microsomes at 50 uM after 60 mins in presence of NADPH-generating system by LC-UV-MS analysis. The following applies: read-out: Stability. Format: ADME, Microsome. The method in brief:
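Compound at 50 μM final (DMSO ≤2%) incubated with human liver microsomes (0.2 mg/mL) and NADPH-generating system in 125 mM phosphate buffer pH 7.4, 37 °C, 60 min. Remaining compound measured by LC-ESI-MS in positive ion mode, with UV at 280 nm.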
Background: Microsomes from liver hold many membrane-bound enzymes, among them those of drug oxidation.

A short description of data set [15]: Apparent permeability of the compound by PAMPA. Format: ADME. The method in brief: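 PAMPA: 0.5 mM donor solution in pH 7.4 phosphate buffer, diluted from 1 mM DMSO stock. Filter coated with 1% phosphatidylcholine in dodecane; acceptor 50% DMSO in buffer. Incubated 5 h at room temperature with shaking. Donor and acceptor quantified by LC-UV at 280 nm and Papp calculated. Three plates on different days.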

Data set [16] concerns A549. Description: Cytotoxicity against human A549 cells after 3 days by MTT assay. Type of data set: cell-based. The following applies: A549, 72 h. The method in brief:
as §5

The subject of data set [17] is West Nile virus. Kind of data set: Antiviral activity against West Nile virus infected in human HuH7 cells assessed as reduction in genomic RNA at 1 uM added at 3 hrs hrs post viral infection by PCR analysis. Format: functional, organism-based. The method in brief:
as §4

The source made the active and inactive calls. The calls are words filed in the database; no cut-off is given here.

Here are results for 1 molecule from ChEMBL document CHEMBL4480403, “DDX3X Helicase Inhibitors as a New Strategy To Fight the West Nile Virus Infection” (J Med Chem, 2019).

The EC50 is the concentration that produces a half-maximal response. Usually IC50 stands for the concentration at which inhibition is half-maximal. One may read the inhibition as the relative decrease from the control value, in per cent. As a reminder, the Papp is the rate of passage across a membrane or cell layer, normalised by area and donor concentration.

ATP-dependent RNA helicase DDX3X, sequence (O00571 2-662 limits assumed): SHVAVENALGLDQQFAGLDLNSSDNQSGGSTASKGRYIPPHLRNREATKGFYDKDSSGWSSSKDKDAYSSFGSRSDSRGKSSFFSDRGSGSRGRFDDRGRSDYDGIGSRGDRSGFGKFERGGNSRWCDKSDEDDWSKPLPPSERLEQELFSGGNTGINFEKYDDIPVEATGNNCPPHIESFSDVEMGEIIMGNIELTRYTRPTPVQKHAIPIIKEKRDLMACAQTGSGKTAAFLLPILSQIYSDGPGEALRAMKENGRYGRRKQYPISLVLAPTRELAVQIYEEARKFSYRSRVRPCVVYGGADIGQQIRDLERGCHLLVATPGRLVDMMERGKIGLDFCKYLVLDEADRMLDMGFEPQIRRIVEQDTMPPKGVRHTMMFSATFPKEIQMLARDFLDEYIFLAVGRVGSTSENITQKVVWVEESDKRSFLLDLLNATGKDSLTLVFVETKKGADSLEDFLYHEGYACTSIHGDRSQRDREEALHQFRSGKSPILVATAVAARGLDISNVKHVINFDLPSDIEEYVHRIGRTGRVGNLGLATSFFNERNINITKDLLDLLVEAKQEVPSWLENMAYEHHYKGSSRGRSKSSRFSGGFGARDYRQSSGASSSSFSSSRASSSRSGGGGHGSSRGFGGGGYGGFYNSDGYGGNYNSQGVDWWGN

With `CCCCc1cn(-c2cccc(S(=O)(=O)Nc3ccccc3C(F)(F)F)c2)nn1`, the EC50 in [1] was 12 µM; in data set [4] it was 3.4 µM; in [6] it was 23.1 µM. The outcome in data set [2], in data set [7], in data set [8] and in data set [12] was Active. In addition, the outcome in data set [3], in [10] and in data set [17] was inactive. Further, the IC50 is > 200 µM in data set [5], > 200 µM in [11], > 200 µM in [13] and 21.3 µM in data set [16]. Further, the inhibition in data set [9] was found to be 98%. Further, in [14], the remaining at 1 h, 50 µM came to 99%. Moreover, the Papp in data set [15] came to 0.21 ×10⁻⁶ cm/s.
